In the library only some 2.2% were active in any assay of this set; here they are far more common.
MLLE-PAM2 inh = inhibitors of PABP1 MLLE–PAM2 peptide binding, primary screen, biochemical, fluorescence polarization, FITC-PAM2, GST-MLLE | inhibition, % at 20 µM | 360,000 compounds, 0.36% hits | AID 588489, 2011; in the data active = inhibition above about 35%, passing the limit was not always enough
IMP-1 inh-1 = IMP-1 metallo-beta-lactamase inhibitors, primary screen, biochemical, epi-absorbance readout, Pseudomonas aeruginosa enzyme; metallo-beta-lactamase IMP-1 (Pseudomonas aeruginosa); purified IMP-1, nitrocefin hydrolysis, epi-absorbance fluorescence; inhibition, % at 5.6 µM; 290,000 compounds, 0.45% hits;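 active = inhibition above the mean plus 3 SD of all compounds in the same screening run, cut at about 4.5% in these data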
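System: purified recombinant IMP-1 beta-lactamase. Medium: Zinc- and detergent-supplemented HEPES buffer, pH 7.1. Compound: one 5.6 µM dose […]. Schedule: 15 min preincubation plus 25 min reaction at 25 °C. Technique: Epi-absorbance fluorescence, 480 nm excitation, 530 nm emission.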
eIF4H inh = human eIF4H binding inhibitors, primary screen, translation initiation inhibitor project, biochemical, uHTS, fluorescence polarization | eIF4H fluorescence polarization binding assay | 290,000 compounds, 0.94% hits | Eukaryotic translation initiation factor 4H (Homo sapiens), Q15056 | inhibition, % at 35 µM;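 also: calls also rest on retests at 20 µM and on dose response follow-up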
VIM-2 inh = VIM-2 metallo-beta-lactamase inhibitors, primary screen, biochemical, epi-absorbance readout, Pseudomonas aeruginosa enzyme; 290,000 compounds, 0.89% hits; AID 1527, 2009; purified VIM-2, nitrocefin hydrolysis, epi-absorbance fluorescence; inhibition, % at 5.6 µM;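 active = inhibition above the mean of all tested compounds plus 3 SD, cutoff set per screening run, cut at about 7.5% in these data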;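 also: red hydrolysis product quenches plate fluorescence so inhibitors raise well fluorescence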
PABP polyA inh = PABP poly(A) RNA binding inhibitors, primary screen, biochemical, fluorescence polarization, uHTS | Polyadenylate-binding protein 1 (Homo sapiens), P11940 | calls only at 35 µM | 290,000 compounds, 1% hits;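 also: calls also rest on retests at 20 µM and on dose response follow-up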
IMP-1 inh-2 = IMP-1 metallo-beta-lactamase inhibitors, confirmation, selectivity assay for selective VIM-2 inhibitor project, biochemical, epi-absorbance readout, triplicate | shares compounds with VIM-2 inh | purified IMP-1, nitrocefin hydrolysis, epi-absorbance fluorescence | inhibition, % at 5.6 µM | 1,300 tested, under 10 active
VIM-2 FRET ctr = VIM-2 inhibitors in FRET format, confirmation, artefact control for selective VIM-2 inhibitor project, biochemical, epi-absorbance artifact exclusion | inhibition, % at 5.6 µM | purified VIM-2, CCF2 FRET substrate hydrolysis | 1,300 compounds, 23% hits | AID 1857, 2009 | shares compounds with VIM-2 inh;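 active = inhibition above the mean of all tested compounds plus 3 SD, cut at about 19% in these data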
TEM-1 inh = TEM-1 serine beta-lactamase inhibitors, counter-screen for VIM-2 inhibitor project, biochemical, epi-absorbance, HTS; 1,300 compounds, 3% hits; Purified TEM-1, nitrocefin hydrolysis, epi-absorbance fluorescence; inhibition, % at 5.6 µM; shares compounds with VIM-2 inh;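 active = inhibition above that campaign's mean inhibition plus 3 SD, cut at about 0.46% in these data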
Target sequence (P62593 whole entry, looked up): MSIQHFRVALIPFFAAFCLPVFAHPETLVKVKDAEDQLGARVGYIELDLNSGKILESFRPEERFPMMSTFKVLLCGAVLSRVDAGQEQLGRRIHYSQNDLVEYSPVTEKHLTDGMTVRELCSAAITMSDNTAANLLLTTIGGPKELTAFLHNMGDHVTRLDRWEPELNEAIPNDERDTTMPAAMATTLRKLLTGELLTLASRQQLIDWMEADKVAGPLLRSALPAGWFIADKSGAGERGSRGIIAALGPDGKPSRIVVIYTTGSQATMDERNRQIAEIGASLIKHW
VIM-2 confirm 2 = VIM-2 metallo-beta-lactamase inhibitors, confirmation, biochemical, epi-absorbance, hits shared with IMP-1 screen; purified VIM-2, nitrocefin hydrolysis; 1,300 compounds, 96% hits; AID 2187, 2009; shares compounds with VIM-2 inh; inhibition, % at 5.6 µM;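 active = inhibition of the VIM-2 beta-lactamase enzyme above about 11% from the earlier first-round screen, limit read from the data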
Large screens that a line does not name were inactive (follow-up assays come after a bar, where shown). Unless noted, no rule for the calls is given here.

O=C1CCCCN1CCC(=O)N1CCCC(N2CCN(c3ccccc3)CC2)C1 (stereo not drawn)	none (no result: eIF4H inh, PABP polyA inh)
O=C(O)c1ccccc1NS(=O)(=O)c1cccc(-n2sc3ccccc3c2=O)c1	eIF4H inh 47, VIM-2 inh 19, PABP polyA inh active | IMP-1 inh-2 inactive | VIM-2 FRET ctr inactive | TEM-1 inh inactive | VIM-2 confirm 2 17
COc1ccccc1Nc1nc(NCCCN(C)C)nc(N)c1[N+](=O)[O-]	VIM-2 inh 27 | IMP-1 inh-2 inactive | VIM-2 FRET ctr inactive | TEM-1 inh inactive | VIM-2 confirm 2 44
CCOC(=O)c1sc(=S)n(C)c1NC(=O)c1ccc(OC)cc1	none
C=CCn1c(SCC(=O)Nc2ccc(OC)cc2)nc2c([nH]c3ccccc32)c1=O	none
Cc1c(-c2ccc(/C=N/NC(=O)C(=O)Nc3ccccc3F)o2)cccc1[N+](=O)[O-]	none
COc1ccc(C(=O)Nc2ccc(N3CCN(C)CC3)cc2)cc1[N+](=O)[O-]	VIM-2 inh 34 | IMP-1 inh-2 inactive | VIM-2 FRET ctr inactive | TEM-1 inh inactive | VIM-2 confirm 2 60
O=C(NCc1ccccn1)Nc1cccc(F)c1	none
O=C1c2cccc3cccc(c23)C(=O)N1c1nncs1	VIM-2 inh 12.9 | IMP-1 inh-2 inactive | VIM-2 FRET ctr inactive | TEM-1 inh inactive | VIM-2 confirm 2 24.4
COc1cccc(C(=O)Nc2ccc(N3CCN(Cc4ccccc4)CC3)cc2)c1	none
COCCNC(=O)C(c1cccs1)N(C(=O)Cn1nnc2ccccc21)c1ccc(OC)cc1 (stereo not drawn)	none
CCc1ccc(-c2cnc3nc[nH]c(=O)c3n2)cc1	none (no result: IMP-1 inh-1, eIF4H inh, VIM-2 inh, PABP polyA inh)
COc1ccc2c(c1)c(=O)c(C(=O)O)c(-c1ccc3c(c1)OCO3)n2C	VIM-2 inh 40 | IMP-1 inh-2 inactive | VIM-2 FRET ctr 73 | TEM-1 inh inactive | VIM-2 confirm 2 59
CC(C)NC(=O)c1ccc2c(c1)N(CC(=O)Nc1ccccc1F)C(=O)C(C)(C)O2	none
COc1ccc(-c2nn3c(-c4ccco4)nnc3s2)cc1OC	VIM-2 inh 53.8 | IMP-1 inh-2 inactive | VIM-2 FRET ctr inactive | TEM-1 inh inactive | VIM-2 confirm 2 56.1
COc1cccc(S(=O)(=O)NCc2ccc(C(=O)N3CCN(C)CC3)cc2)c1	none
Cc1ccsc1C(=O)NCCc1c[nH]c2ccccc12	none
COc1cccc(-n2c(CCn3nc(C)c([N+](=O)[O-])c3C)n[nH]c2=S)c1	VIM-2 inh 14 | IMP-1 inh-2 inactive | VIM-2 FRET ctr 38 | TEM-1 inh inactive | VIM-2 confirm 2 25
Cc1cc(C(=O)OCC(=O)N2CC(=O)Nc3ccccc32)c(C)n1-c1ccc(F)cc1	none
Cc1ccc(C(=O)NNC(=O)C2CCN(S(=O)(=O)c3ccc(C)cc3)CC2)cc1	none
Cc1ccc(C)c(Nc2nc3ccc(C)cc3n3cnnc23)c1	none
N#Cc1ccccc1NC(=O)COC(=O)c1c[nH]c2ccccc12	none (no result: IMP-1 inh-1, eIF4H inh, VIM-2 inh, PABP polyA inh)
Cc1c(CCO)c(=O)n2c([nH]c3ccccc32)c1C#N	VIM-2 inh 21 | IMP-1 inh-2 inactive | VIM-2 FRET ctr inactive | TEM-1 inh inactive | VIM-2 confirm 2 30
COc1cc(-c2nn3c(-c4ccccc4)nnc3s2)cc(OC)c1OC	VIM-2 inh 18.1 | IMP-1 inh-2 inactive | VIM-2 FRET ctr 38.5 | TEM-1 inh inactive | VIM-2 confirm 2 36.5
Cc1sc2ncnc(SCC(=O)Nc3nc(-c4ccc(F)c(F)c4)cs3)c2c1C	none
Cc1ccc(C(=O)O)cc1N1C(=O)c2cccc3cc(Br)cc(c23)C1=O	none
COC(=O)c1ccc(CSc2ccc3nnc(-c4ccccn4)n3n2)o1	VIM-2 inh 21 | IMP-1 inh-2 inactive | VIM-2 FRET ctr inactive | TEM-1 inh inactive | VIM-2 confirm 2 38
Cc1cc(Nc2ccc(C)c(Br)c2)n2nc(C)nc2n1	VIM-2 inh 14 | IMP-1 inh-2 inactive | VIM-2 FRET ctr inactive | TEM-1 inh inactive | VIM-2 confirm 2 28
COc1ccc(/C=N\NC(=O)c2sccc2C)cc1Cn1nc(C)cc1C	none
Cc1cccc(-n2c(CCn3nc(C)c([N+](=O)[O-])c3C)n[nH]c2=S)c1	VIM-2 inh 17 | IMP-1 inh-2 inactive | VIM-2 FRET ctr 46 | TEM-1 inh inactive | VIM-2 confirm 2 30
Cc1c(N2C(=O)/C(=C/c3cccc4ccccc34)SC2=S)c(=O)n(-c2ccccc2)n1C	VIM-2 inh 50.4 (no result: eIF4H inh, PABP polyA inh) | IMP-1 inh-2 inactive | VIM-2 FRET ctr inactive | TEM-1 inh inactive | VIM-2 confirm 2 11.8
CC(NC(=O)c1ccccc1F)c1nnc(SCC(=O)NC2CCCC2)n1C (stereo not drawn)	none
COc1cc(/C=N/NC(=O)CC23CC4CC(CC(C4)C2)C3)cc(Br)c1OCC(=O)N(C)C	none
O=C(c1ccccc1)c1ccc(N2CCNCC2)cc1	VIM-2 inh 18.2 (no result: MLLE-PAM2 inh) | IMP-1 inh-2 inactive | VIM-2 FRET ctr inactive | TEM-1 inh inactive | VIM-2 confirm 2 45.6
O=C(CCS(=O)(=O)c1ccc(Br)cc1)NCc1cccs1	none
CCCc1cc(=O)oc2c(C)c(OCC(=O)NCCN3CCOCC3)ccc12	none
Cc1cccn2c(=O)c3cc(C(=O)NCc4cccnc4)c(=N)n(C(C)C)c3nc12	VIM-2 inh 20.5 | IMP-1 inh-2 inactive | VIM-2 FRET ctr inactive | TEM-1 inh inactive | VIM-2 confirm 2 31.0
COc1ccc(Cn2c(=O)[nH]c3cc(C(=O)Nc4ccc(N5CCN(C)CC5)cc4)ccc32)cc1	VIM-2 inh 16 | IMP-1 inh-2 inactive | VIM-2 FRET ctr inactive | TEM-1 inh inactive | VIM-2 confirm 2 42
COc1cc(CN2CCCC(C(=O)c3ccccc3SC)C2)cc(OC)c1 (stereo not drawn)	none
Cc1ccc(C)c(CSc2ccc3nnc(-c4ccccn4)n3n2)c1	VIM-2 inh 14 | IMP-1 inh-2 inactive | VIM-2 FRET ctr inactive | TEM-1 inh inactive | VIM-2 confirm 2 25
CN1CCN(c2ccc(NC(=O)c3cccc(OCc4ccccc4)c3)cc2)CC1	VIM-2 inh 12 | IMP-1 inh-2 inactive | VIM-2 FRET ctr inactive | TEM-1 inh inactive | VIM-2 confirm 2 28
